1 compound from ChEMBL document CHEMBL1158589, “Benzimidazole and imidazole inhibitors of histone deacetylases: Synthesis and biological activity” (Bioorg Med Chem Lett, 2010) can be followed below.

Active and inactive are the calls of the source. The calls are words filed in the database; no cut-off is given here.

Data set [1] has as its system PANC-1. As to the kind of experiment: Induction of histone H3 hyperacetylation in human PANC1 cells xenografted in mouse at 50 mg/kg, ip. It counts as functional, organism-based. Details: dose 50 mg/kg. The procedure, abridged:
(§1)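 Mice bearing PANC-1 tumors given a single intraperitoneal dose of 50 mg/kg, vehicle control. Tumors harvested at set time points up to about 24 h. Whole tissue lysates Western blotted with antibodies to acetylated histone H3 or H4, actin as loading control.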
In general terms: In xenograft studies the graft and the host belong to different species.

In data set [2] the target is T1, Protein deacetylase HDAC6 (Homo sapiens, UniProt Q9UBN7).
T1 sequence (Q9UBN7 whole entry): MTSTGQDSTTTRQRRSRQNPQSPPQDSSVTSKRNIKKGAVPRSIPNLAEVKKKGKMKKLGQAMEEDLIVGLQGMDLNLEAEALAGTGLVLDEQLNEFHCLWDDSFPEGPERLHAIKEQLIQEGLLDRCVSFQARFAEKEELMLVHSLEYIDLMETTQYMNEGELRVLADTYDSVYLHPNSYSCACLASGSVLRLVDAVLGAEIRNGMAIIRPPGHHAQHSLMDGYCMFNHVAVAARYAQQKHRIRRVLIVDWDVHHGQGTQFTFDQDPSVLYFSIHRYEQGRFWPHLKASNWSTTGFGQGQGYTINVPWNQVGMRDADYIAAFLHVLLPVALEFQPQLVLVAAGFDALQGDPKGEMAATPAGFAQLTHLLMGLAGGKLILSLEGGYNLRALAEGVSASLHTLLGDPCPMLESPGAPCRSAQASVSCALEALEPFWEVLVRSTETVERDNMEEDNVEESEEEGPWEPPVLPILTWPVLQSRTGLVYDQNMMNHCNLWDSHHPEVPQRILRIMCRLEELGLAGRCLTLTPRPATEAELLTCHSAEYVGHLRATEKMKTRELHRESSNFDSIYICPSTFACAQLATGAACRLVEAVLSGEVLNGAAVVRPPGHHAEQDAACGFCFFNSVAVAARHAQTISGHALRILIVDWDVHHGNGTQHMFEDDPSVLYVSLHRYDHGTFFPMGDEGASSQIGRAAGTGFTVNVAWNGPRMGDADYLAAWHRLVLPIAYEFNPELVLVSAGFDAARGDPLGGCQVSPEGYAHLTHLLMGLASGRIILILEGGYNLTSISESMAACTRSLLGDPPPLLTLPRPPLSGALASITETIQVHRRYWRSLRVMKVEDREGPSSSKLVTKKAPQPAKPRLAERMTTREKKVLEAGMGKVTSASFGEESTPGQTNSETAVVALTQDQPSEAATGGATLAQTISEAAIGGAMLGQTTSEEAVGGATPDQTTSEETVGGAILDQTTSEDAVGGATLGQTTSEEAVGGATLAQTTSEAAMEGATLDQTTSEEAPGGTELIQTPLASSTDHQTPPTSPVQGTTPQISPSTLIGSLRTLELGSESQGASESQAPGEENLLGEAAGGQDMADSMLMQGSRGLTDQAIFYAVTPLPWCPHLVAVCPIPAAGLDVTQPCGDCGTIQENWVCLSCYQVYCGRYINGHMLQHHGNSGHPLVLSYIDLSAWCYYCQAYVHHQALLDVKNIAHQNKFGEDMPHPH
As to the kind of experiment: Inhibition of human recombinant HDAC6. In outline:
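Purified recombinant human HDAC-2 or HDAC-6 at known enzyme concentration with tBOC(Ac)-Lys-AMC as substrate. IC50 is the mean of at least three experiments.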

Another data set has as its target T2, Histone deacetylase 8 (Homo sapiens, UniProt Q9BY41).
T2 sequence (Q9BY41 whole entry): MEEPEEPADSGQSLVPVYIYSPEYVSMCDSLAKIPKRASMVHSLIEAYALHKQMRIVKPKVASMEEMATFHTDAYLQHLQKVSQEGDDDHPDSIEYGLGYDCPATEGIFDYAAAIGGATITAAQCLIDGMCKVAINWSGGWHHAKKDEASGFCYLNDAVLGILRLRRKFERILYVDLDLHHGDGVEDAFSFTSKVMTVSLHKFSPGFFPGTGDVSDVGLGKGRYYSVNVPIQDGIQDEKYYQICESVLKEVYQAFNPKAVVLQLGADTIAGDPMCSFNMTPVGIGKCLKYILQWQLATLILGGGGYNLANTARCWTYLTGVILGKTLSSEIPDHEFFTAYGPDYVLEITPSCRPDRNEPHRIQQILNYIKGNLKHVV
As to the kind of experiment: Inhibition of human recombinant HDAC8.

The test system of another data set is A549. As to the kind of experiment: Cytotoxicity against human A549 cells assessed as NADH level after 72 hrs by MTS cells. It counts as functional, cell-based. As to conditions: A549, 72 h. In outline: (§2)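 Human A549 lung, HL60 leukemia and PC3 prostate cancer lines incubated with compound for 72 h. Viability read by MTS colorimetric assay from remaining NADH; EC50 calculated; mean of at least two experiments.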

Data set [3] has as its system HCT-116. Put plainly: Antitumor activity against human HCT116 cells xenografted in mouse assessed as tumor growth inhibition at 25 mg/kg, ip qd for 5 days per week. It counts as functional. As to conditions: route intraperitoneal. The procedure, abridged:
(§3)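 Human HCT116 colon xenografts in mice; intraperitoneal dosing qdx5 per week, 15 doses in total. %T/C calculated when vehicle-treated mice reached 1 g median tumor size, 10 days after the last dose.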

The next data set has as its system PC-3. Put plainly: Cytotoxicity against human PC3 cells assessed as NADH level after 72 hrs by MTS cells. It counts as functional, cell-based. As to conditions: PC-3, 72 h. In outline:
as §2

Data set [4] concerns Mus musculus. As to the kind of experiment: Toxicity in human HCT116 cells xenografted mouse assessed as change in body weight at 40 mg/kg, […]. The following applies: in vivo, ip, 120 h. Details: dose 40 mg/kg, route intraperitoneal. Format: organism-based, HCT-116.
For data set [5], the system named is HCT-116. As to the kind of experiment: Antitumor activity against human HCT116 cells xenografted in mouse assessed as tumor growth inhibition at 15 mg/kg, ip qd for 5 days per week. It counts as functional. As to conditions: route intraperitoneal. In outline:
as §3

For data set [6], the system named is HL-60. Put plainly: Cytotoxicity against human HL60 cells assessed as NADH level after 72 hrs by MTS cells. As to conditions: HL-60, 72 h. Format: functional, cell-based. In outline: as §2
Data set [7] is described as follows: Inhibition of HDAC assessed as induction of p21WAF1 expression in engineered cell line by luciferase reporter gene assay. (A reporter such as luciferase makes a cellular process visible.)
Data set [8] has as its system Mus musculus. Put plainly: Toxicity in human HCT116 cells xenografted mouse assessed as change in body weight at 15 mg/kg, […]. As to conditions: in vivo, ip, 120 h. Details: dose 15 mg/kg, route intraperitoneal. Format: organism-based, HCT-116.
The test system of data set [9] is HL-60. Put plainly: Induction of histone H3 hyperacetylation in human HL60 cells after 4 hrs by Western blotting. It counts as functional, cell-based. The following applies: HL-60, 4 h. The procedure, abridged: (§4)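 HL60 leukemia cells exposed 4 h to 2.5-fold serial dilutions of compound, DMSO control. Whole-cell lysates Western blotted for acetylated histone H3 and H4, PCNA as loading control. Signals quantified to give the half-maximal response concentration.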
A general note: A western blot detects proteins with antibodies after separation by electrophoresis.

Data set [10] relates to HL-60. Put plainly: Induction of histone H4 hyperacetylation in human HL60 cells after 4 hrs by Western blotting. It counts as functional, cell-based. As to conditions: HL-60, 4 h. The procedure, abridged: as §4
The subject of data set [11] is Mus musculus. As to the kind of experiment: Toxicity in human HCT116 cells xenografted mouse assessed as change in body weight at 25 mg/kg, […]. The following applies: in vivo, ip, 120 h. It counts as organism-based, HCT-116. Details: dose 25 mg/kg, route intraperitoneal.
Data set [12] concerns HCT-116. Put plainly: Antitumor activity against human HCT116 cells xenografted in mouse assessed as tumor growth inhibition at 40 mg/kg, ip qd for 5 days per week. Format: functional. The following applies: route intraperitoneal. In outline: as §3
In data set [13] the test system is PANC-1. As to the kind of experiment: Induction of histone H4 hyperacetylation in human PANC1 cells xenografted in mouse at 50 mg/kg, ip. Format: functional, organism-based. Details: dose 50 mg/kg. In outline:
as §1

Consider `CN1CCC[C@@H](n2c(-c3cccc(/C=C/C(=O)NO)c3)nc3ccccc32)C1`, for which the outcome with PANC-1 [1] and in the data set on PANC-1 [13] was Active. The half-maximal inhibitory concentration (IC50) in data set [2] stood at 100 nM; on Histone deacetylase 8, 200 nM. For the same compound, the 50% effective concentration (EC50) with A549 is 300 nM; with PC-3, 50 nM; in the data set on HL-60 [6], 40 nM; in data set [7] it was 1000 nM; in the data set with HL-60 [9], 100 nM; with HL-60 [10] it was 110 nM. For the same compound, the T/C came to 47% in the data set with HCT-116 [3], 66% with HCT-116 [5] and 45% in the data set with HCT-116 [12]. Also, the Activity in the data set with Mus musculus [4] was -3.6%; in the data set with Mus musculus [8], 1.7%; in the data set on Mus musculus [11], -2.5%.

As a reminder, the IC50 is the concentration that gives 50% inhibition. The EC50 is the concentration that produces a half-maximal response. A word on the T/C: it is the ratio of treated to control.
